{"data": "Assay results from different studies", "target": "Receptor-interacting serine/threonine-protein kinase 2 (RIPK2, Homo sapiens, UniProt O43353)", "note": "Compare with care: the assays were run in different laboratories."}
{"SMILES": "C#Cc1cc(-c2cc(Nc3nc(N[C@@H](C)c4ccc(F)cn4)ncc3Cl)n[nH]2)ccc1C=O", "test": "enzyme activity, inhibitor", "conditions": "0.2 µM", "measurement": "inhibition", "result": "14.7%"}
{"SMILES": "C=CC(=O)N1CCC([C@@H]2CCNc3c(C(N)=O)c(-c4ccc(Oc5ccccc5)cc4)nn32)CC1", "test": "enzyme activity, inhibitor", "conditions": "1 µM", "measurement": "inhibition", "result": "96%"}
{"SMILES": "COc1ccc2oc(-c3ccc4nc(N)oc4c3)c/c(=N\\c3ccccc3NC(=O)CCN)c2c1", "test": "binding", "conditions": "1 µM", "measurement": "remaining binding", "result": "112%"}
{"SMILES": "CCCCC(=O)Nc1ccc(-c2ccc3ncn(CCC)c(=O)c3c2)cn1", "test": "binding, competition with immobilised ligand", "conditions": "0.5 µM", "measurement": "remaining binding", "result": "98%"}
{"SMILES": "COc1ccc2[nH]c3c4[nH]c5ccc(OC)cc5c4c4c(c3c2c1)C(=O)NC4=O", "test": "binding, competition with immobilised ligand", "conditions": "1 µM", "measurement": "remaining binding", "result": "60%"}
{"SMILES": "CO[C@@H]1[C@H](N(C)C(=O)c2ccccc2)C[C@H]2O[C@]1(C)n1c3ccccc3c3c4c(c5c6ccccc6n2c5c31)C(=O)NC4", "test": "enzyme activity, inhibitor", "conditions": "1 µM", "measurement": "inhibition", "result": "0%"}
{"SMILES": "Cc1ccc(NC(=O)c2ccnc(C(F)(F)F)c2)cc1-c1cc(OCCO)nc(N2CCOCC2)c1", "test": "binding, competition with immobilised ligand", "conditions": "1 µM", "measurement": "remaining binding", "result": "63%"}
{"SMILES": "CC(C)S(=O)(=O)c1ccc2nccc(Nc3ccc4sc(C5CCCC5)nc4c3)c2c1", "test": "enzyme activity, inhibitor", "conditions": "1 µM", "measurement": "activity vs control", "result": "2.5%"}
